# Measurements taken from paper PMC3794474 (Journal of medicinal chemistry, 2011).
# Where two headings read alike, the source gives them in different places.
# Experiments:
# [1] = target: T1, rat α1β2γ2L type GABAA receptors expressed in Xenopus laevis oocytes (Rattus norvegicus, UniProt P62813+P63138); format: cell-based; details: 2 µM GABA; for Potentiation, steroids 1 and 6a directly compared on the same oocyte (Figure 4): 1 and 10 µM compound, 6 to 7 oocytes; for oocyte electrophysiology, ratio of currents in presence/absence of compound: ± SEM, N ≥ 4
# Outline: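 Rat α1β2γ2L GABAA receptors expressed in Xenopus oocytes with whole-cell recording. Currents with test compound plus 2 µM GABA were expressed as a ratio to 2 µM GABA alone, with at least four oocytes per compound. Direct gating used 10 µM compound without GABA, given as a ratio to the 2 µM GABA current. In the within-oocyte comparison, 1 or 10 µM compound was co-applied with 2 µM GABA and averaged over 6–7 oocytes.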
# tadpole [2] = details: read-out: Tadpole LRR EC50; ± SEM; cited from earlier work
# BALB/C mice = experiment: Anesthesia; format: in vivo, mouse; details: tail vein injection
# tadpole [3] = details: read-out: Tadpole LSR EC50; ± SEM; None = all animals had a swimming response at 10 µM of the test compound; cited from earlier work
# [4] = target: picrotoxin binding site on GABAA receptors; details: read-out: IC50, inhibition of [35S]-TBPS binding; ± SEM; cited from earlier work
# [5] = target: T1, rat α1β2γ2L type GABAA receptors expressed in Xenopus laevis oocytes; details: 2 µM GABA, ± SEM, cited from earlier work
# tadpole [6] = experiment: Tadpole loss of righting reflex; format: in vivo; details: read-out: Tadpole LRR EC50; ± SEM, N = 10 or more animals at each of five or more concentrations
# tadpole [7] = experiment: Tadpole loss of swimming reflex; format: in vivo; details: ± SEM, None = all animals had a swimming response at 10 µM of the test compound
molecule,measurement,setting,value
"CC(=O)[C@H]1CC[C@H]2[C@@H]3CC[C@H]4C[C@H](O)CC[C@]4(C)[C@H]3C(=O)C[C@]12C [Compound 1, (3α,5α)-3-hydroxypregnane-11,20-dione]","Potentiation, steroids 1 and 6a directly compared on the same oocyte (Figure 4)",[1],potentiate to the same level
same,EC50,tadpole [2],1.12 ± 0.14 µM
same,Anesthetic effect in mice,"BALB/C mice; 8 mg/kg, 22.5% 2-hydroxypropyl-β-cyclodextrin",very brief anesthesia
same,Onset of loss of righting reflex,"BALB/C mice; mice, 16 mg/kg",immediate loss of righting reflex
same,Recovery period from initial return of leg movement to righting and walking,"BALB/C mice; mice, 16 mg/kg",1 to 2 min
same,EC50,tadpole [3],5.48 ± 0.11 µM
"CC(=O)C1=CC[C@H]2[C@@H]3CC[C@H]4C[C@H](O)CC[C@]4(C)[C@H]3C(=O)C[C@]12C [Compound 2, (3α,5α)-3-hydroxypregn-16-ene-11,20-dione]",IC50,[4],2.22 µM
same,EC50,tadpole [2],> 10 µM
same,"oocyte electrophysiology, ratio of currents in presence/absence of compound",[5]; 0.1 µM compound,0.94 ± 0.04
same,"oocyte electrophysiology, ratio of currents in presence/absence of compound",[5]; 1 µM compound,0.97 ± 0.05
same,"oocyte electrophysiology, ratio of currents in presence/absence of compound",[5]; 10 µM compound,1.87 ± 0.14
"C[C@]12CC[C@@H](O)C[C@@H]1CC[C@@H]1[C@@H]2C(=O)C[C@]2(C)C(C=O)=CC[C@@H]12 [Compound 5a, (3α,5α)-3-Hydroxy-11-oxoandrost-16-ene-17-carboxaldehyde]",EC50,tadpole [6],~3 µM
same,Tadpole LSR EC50,tadpole [7],None
"C[C@]12CC[C@@H](O)C[C@@H]1CC[C@H]1[C@@H]3CC[C@H](C=O)[C@@]3(C)CC(=O)[C@@H]12 [Compound 5b, (3α,5α,17β)-3-Hydroxy-11-oxoandrostane-17-carboxaldehyde]",Tadpole LSR EC50,tadpole [7],None
"C[C@]12CC[C@@H](O)C[C@@H]1CC[C@@H]1[C@@H]2C(=O)C[C@]2(C)/C(=C\C#N)CC[C@@H]12 [Compound 6a, [3α,5α,17(20)Z]-3-Hydroxy-11-oxopregn-17(20)-ene-21-nitrile]","Potentiation, steroids 1 and 6a directly compared on the same oocyte (Figure 4)",[1],potentiate to the same level
same,Time to loss of movement and righting reflex (onset),"BALB/C mice; mice, 8 mg/kg",10 to 25 s
same,Onset of loss of righting reflex,"BALB/C mice; mice, 16 mg/kg",immediate loss of righting reflex
"C/C(C#N)=C1\CC[C@H]2[C@@H]3CC[C@H]4C[C@H](O)CC[C@]4(C)[C@H]3C(=O)C[C@]12C [Compound 6c, [3α,5α,17(20)Z]-3-Hydroxy-11-oxopregn-17(20)-ene-20-carbonitrile]",EC50,tadpole [7]; read-out: Tadpole LSR EC50,< 10 µM
"(3α,5α)-3-Hydroxy-11-oxopregnan-21-carbonitrile [Compound 5c]","oocyte electrophysiology, ratio of currents in presence/absence of compound",[1]; 0.1 µM compound,0.91 ± 0.03
same,"oocyte electrophysiology, ratio of currents in presence/absence of compound",[1]; 1 µM compound,1.13 ± 0.08
same,"oocyte electrophysiology, ratio of currents in presence/absence of compound",[1]; 10 µM compound,4.67 ± 0.14
same,EC50,tadpole [6],3.58 ± 1.59 µM
same,Tadpole LSR EC50,tadpole [7],None
